Laboratory results published in ChEMBL document CHEMBL4190230, “Structurally Diverse Diterpenoids from Isodon scoparius and Their Bioactivity” (J Nat Prod, 2017).

Key:
Format in all cases: functional, cell-based
[1] = test system: RAW264.7; test: Inhibition of LPS-induced NO production in mouse RAW264.7 cells after 18 hrs by Griess assay; conditions: RAW264.7, 18 h
Outline: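 RAW264.7 macrophages seeded at 1.5 × 10^5 cells/well, given serial dilutions (top 20 μM) in triplicate, then stimulated with 1 μg/mL LPS for 18 h. Supernatant nitrite measured with Griess reagent, 5 min, absorbance 570 nm. L-NMMA positive control; parallel MTS viability check to exclude cytotoxic interference.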

[2] = test system: HL-60; test: Antiproliferative activity against human HL60 cells after 48 hrs by MTS assay; conditions: HL-60, 48 h
Outline: (§1)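 Cells grown in RPMI-1640 or DMEM with 10% FBS at 37 °C, 5% CO2. Seeded, 12 h at 37 °C, then 40 μM single-concentration screen, 48 h exposure, MTS read-out. Compounds reaching 50% growth inhibition retested at 0.064, 0.32, 1.6, 8 and 40 μM in triplicate; cisplatin and paclitaxel positive controls; IC50 by Reed and Muench method.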

[3] = test system: SMMC-7721; test: Antiproliferative activity against human SMMC7721 cells after 48 hrs by MTS assay; conditions: SMMC-7721, 48 h; outline: as §1
[4] = test system: A549; test: Antiproliferative activity against human A549 cells after 48 hrs by MTS assay; conditions: A549, 48 h; outline: as §1
[5] = test system: MCF7; test: Antiproliferative activity against human MCF7 cells after 48 hrs by MTS assay; conditions: MCF7, 48 h; outline: as §1
[6] = test system: SW480; test: Antiproliferative activity against human SW480 cells after 48 hrs by MTS assay; conditions: SW480, 48 h; outline: as §1

Structure (SMILES)	IC50 [1]	IC50 [2]	IC50 [3]	IC50 [4]	IC50 [5]	IC50 [6]
CNC(=N)NCCC[C@H](N)C(=O)O [TILARGININE ACETATE]	39.9 µM					
C=C1C(=O)[C@]23C[C@@]1(O)C[C@H](OC(C)=O)[C@H]2[C@@]1(C)[C@H](C[C@H]3O)[C@](C)(COC(C)=O)CC[C@@H]1O	1.8 µM	3.2 µM	3.9 µM	13.4 µM	4.8 µM	1.3 µM
C=C1[C@@H](O)[C@@]23CC[C@@H]4C(C)(C)[C@H](O)CC[C@@]4(C)[C@@H]2[C@@H](O)C[C@]1(O)C3		> 40 µM	> 40 µM	> 40 µM	> 40 µM	> 40 µM
C=C1[C@@H](O)[C@@]23CC[C@H]4[C@@](C)(CCC[C@@]4(C)C=O)[C@@H]2[C@@H](OC(C)=O)C[C@]1(O)C3		> 40 µM	> 40 µM	> 40 µM	> 40 µM	> 40 µM
C=C1[C@@H](O)[C@@]23CC[C@@H]4[C@@](C)(CO)CCC[C@@]4(C)[C@@H]2[C@@H](OC(C)=O)C[C@]1(O)C3		> 40 µM	> 40 µM	> 40 µM	> 40 µM	> 40 µM
C=C1C(=O)[C@@]23CC[C@@H]4C(C)(C)[C@@H](O)CC[C@@]4(C)[C@@H]2[C@@H](OC(C)=O)C[C@]1(O)C3	1 µM	1 µM	1.5 µM	4.4 µM	2.9 µM	0.9 µM
C=C1[C@@H](O)[C@@]23CC[C@@H]4[C@@](C)(CO)CCC[C@@]4(C)[C@@H]2[C@@H](O)C[C@]1(O)C3		> 40 µM	> 40 µM	> 40 µM	> 40 µM	> 40 µM
CC(=O)O[C@H]1C(=O)[C@@]2(C)[C@H]([C@H](OC(=O)c3ccccc3)[C@]3(O)C[C@H](OC(=O)[C@H](O)[C@@H](NC(=O)c4ccccc4)c4ccccc4)C(C)=C1C3(C)C)[C@]1(OC(C)=O)CO[C@@H]1C[C@@H]2O [PACLITAXEL]		< 0.008 µM	< 0.008 µM	< 0.008 µM	< 0.008 µM	< 0.008 µM
C=C1[C@@H](O)[C@@]23CC[C@@H]4C(C)(C)[C@H](O)CC[C@@]4(C)[C@@H]2[C@@H](OC(C)=O)C[C@]1(O)C3		> 40 µM	> 40 µM	> 40 µM	> 40 µM	> 40 µM
C[C@@]1(CO)CCC[C@@]2(C)[C@H]1C[C@@H](O)C1=CC(=O)CC[C@@]12O		> 40 µM	> 40 µM	> 40 µM	> 40 µM	> 40 µM
C=C1C(=O)[C@]23C[C@@]1(O)C[C@H](OC(C)=O)[C@H]2[C@@]1(C)[C@H](C[C@H]3O)C(C)(C)CC[C@@H]1O	3.1 µM	7 µM	4.7 µM	19.6 µM	11 µM	2.5 µM
C=C1C(=O)[C@]23C[C@@]1(O)C[C@H](OC(C)=O)[C@H]2[C@@]1(C)[C@H](C[C@H]3O)[C@](C)(CO)CC[C@@H]1O		> 40 µM	> 40 µM	> 40 µM	> 40 µM	> 40 µM
C=C1[C@@H](O)[C@@]23CC[C@@H]4C(C)(C)[C@@H](O)CC[C@@]4(C)[C@@H]2[C@@H](OC(C)=O)C[C@]1(O)C3		> 40 µM	> 40 µM	> 40 µM	> 40 µM	> 40 µM
